Data set [1] has as its system fibroblasts NCTC cells (clone 929). Description: Cytotoxicity against mammalian cells. The format is cell-based. Conditions: for CC50: read-out: CC50 NCTC, NCTC cells (clone L929), 48 h, MTT; for SI (Selective Index): ratio between CC50 (NCTC) and IC50 (amastigote - TCA). The gist of the method:
(§1)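 NCTC clone 929 fibroblasts were seeded at 6 × 10^4 cells/well and exposed to test compound (200 to 1.5 μM, 1:2 dilutions) for 48 h at 37 °C in 5% CO2, with 0.5% v/v DMSO final. Viability was read by MTT at 570 nm, and CC50 was taken from sigmoid dose–response curves. SI = CC50 divided by the amastigote IC50. Two independent runs, each in duplicate.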

Data set [2] is described as follows: Cytotoxicity against mammalian cells. The data set is classed as cell-based. Conditions: mouse, NCTC clone 929 (L929) fibroblasts. The gist of the method:
as §1

Data set [3] deals with T. cruzi trypomastigotes (Y strain). The experiment in a line: Anti-trypomastigote assay. The data set is classed as cell-based. The settings on record: Trypanosoma cruzi, 24 h, read-out: IC50 (µM ± SD) T.c.T. The essentials:
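Y-strain trypomastigotes at 1 × 10^6 cells/well in RPMI 1640 were exposed to test compound (150 to 1.1 μM, 1:2 dilutions) for 24 h at 37 °C in 5% CO2, with 0.5% v/v DMSO final. Resazurin (0.011% v/v) was then added for 24 h and absorbance read at 570 nm. IC50 came from non-linear regression against untreated parasites as 100% viability. Two independent runs, each in duplicate.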

Data set [4] is described as follows: Calculation of physicochemical properties and descriptors. Conditions: 2b over the neutral analogue 2c; from calculated LogS7.4.

Where only a bound is given, the exact number is not on record here.

By CC50 is commonly meant the concentration that lowers cell viability or growth by half. A word on the IC50: it is the point on the concentration scale where inhibition reaches its midpoint.

“(4-methoxyphenyl)(4-phenylpiperazin-1-yl)methanone [1f]”: the half-maximal cytotoxic concentration (CC50) in data set [1] is above 200 µM.
The same measure, in the same setting: with “(4-hydroxy-3-methoxyphenyl)(4-phenylpiperazin-1-yl)methanone [1e]” the figure was above 200 µM.
In data set [2], `COc1ccc(C(=O)N2CCN(Cc3ccccc3)CC2)cc1` [1b, (4-Benzylpiperazin-1-yl)(4-methoxyphenyl)methanone] showed a cytotoxic concentration (CC50) at 48 h above 200 µM. For the same compound, the IC50 in data set [3] is above 150 µM.
In the case of `COc1cc(C(=O)N2CCN(Cc3ccccc3)CC2)ccc1O` [1a, (4-Benzylpiperazin-1-yl)(4-hydroxy-3-methoxyphenyl)methanone], in data set [1], the “SI (Selective Index)” value is reported as above 5.6. Moreover, the CC50 at 48 h in data set [2] was above 200 µM. In data set [3], the half-inhibitory concentration (IC50) is above 150 µM.
On to `COc1cc(/C=C/C(=O)N2CCN(Cc3ccccc3)CC2)ccc1O` [2a, (2E)-1-(4-benzylpiperazin-1-yl)-3-(4-hydroxy-3-methoxyphenyl)prop-2-en-1-one], for which the cytotoxic concentration (CC50) at 48 h in data set [2] was above 200 µM. For the same compound, the 50% inhibitory concentration (IC50) in data set [3] was above 150 µM.
In the case of “(3,4-dihydroxyphenyl)-(4-phenylpiperazin-1-yl)methanone [1d]”, in data set [1], the “SI (Selective Index)” value is listed as above 5.7 and the CC50 is above 200 µM.
For “(2E)-3-(3,4-dihydroxyphenyl)-1-(4-phenylpiperazin-1-yl)prop-2-en-1-one [2d]” the same measures were 2.8 and 57.2 ± 2 µM.
Turning to `COc1ccc(/C=C/C(=O)N2CCN(Cc3ccccc3)CC2)cc1` [2b, (2E)-1-(4-benzylpiperazin-1-yl)-3-(4-methoxyphenyl) prop-2-en-1-one], the “SI (Selective Index)” value in data set [1] is listed as above 7. The compound further showed a 50% cytotoxic concentration (CC50) at 48 h in data set [2] above 200 µM. For the same compound, in data set [4], the “increase in LogS7.4 value” is reported as 1.3 log unit. For the same compound, the IC50 in data set [3] is above 150 µM.
Regarding `O=C(Cn1ccnc1[N+](=O)[O-])NCc1ccccc1` [BZN, Benznidazole, reference compound], the “SI (Selective Index)” value in data set [1] is above 40. The compound also gave a 50% cytotoxic concentration (CC50) at 48 h in data set [2] above 200 µM. In data set [3], the IC50 came to 12.3 ± 3.3 µM.
Regarding `COc1ccc(C(=O)N2CCC(Cc3ccccc3)CC2)cc1` [1c, 4-Benzyl-1-(4-methoxybenzoyl)piperidine], the cytotoxic concentration (CC50) at 48 h in data set [2] was above 200 µM. Moreover, the IC50 in data set [3] stood at 65.3 ± 2.3 µM.
Turning to “(2E)-1-(1-benzylpiperidin-4-yl)-3-(4-methoxyphenyl)prop-2-en-1-one [2c]”, in data set [1], the “SI (Selective Index)” value is listed as above 11.2 and the CC50 is above 200 µM.
Compound `O=C(c1ccc(Cl)cc1)N1CCN(Cc2ccccc2)CC1` [1 g, 1‐benzyl‐4‐(4‐chlorobenzoyl)piperazine] registered a cytotoxic concentration (CC50) at 48 h in data set [2] above 200 µM. Moreover, the IC50 in data set [3] was above 150 µM.
With “(2E)-3-(4-hydroxy-3-methoxyphenyl)-1-(4-phenylpiperazin-1-yl)prop-2-en-1-one”, the 50% cytotoxic concentration (CC50) in data set [1] was above 200 µM.
